Hits are enriched below; roughly 1.9% of the tested compounds scored in any of these assays.
HGIII-sPLA2 inh: Blocks human group III sPLA2 activity. Q9NZ20. QFRET BODIPY PC-A2 liposome hydrolysis, fluorescence. inhibition, % at 12.2 µM. 370,000 tested, 0.56% active. AID 743126;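 active = inhibition above mean plus 3 SD of compounds lying within the high and low control bounds, cut at about 19% in these data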;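 note: 0% = median of test compound wells and 100% = no enzyme DMSO wells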
PLC-gamma1 inh: inhibitors of human phospholipase C gamma1 | 370,000 tested, 0.84% active | inhibition, % at 12.2 µM | P19174 | purified PLC-gamma1, fluorogenic substrate, fluorescence; in the data active = inhibition above about 9.5%
DAGLB inh: blocks human DAGLB lipase activity; inhibition, % at 5.17 µM; HEK293T DAGLB membrane lysate, EnzChek fluorogenic substrate; Q8NCG7; 340,000 tested, 0.059% active; in the data active = inhibition above about 34%;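 note: 0% = enzyme with vehicle and 100% = wells lacking enzyme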
Target sequence (Q8NCG7 whole entry, looked up): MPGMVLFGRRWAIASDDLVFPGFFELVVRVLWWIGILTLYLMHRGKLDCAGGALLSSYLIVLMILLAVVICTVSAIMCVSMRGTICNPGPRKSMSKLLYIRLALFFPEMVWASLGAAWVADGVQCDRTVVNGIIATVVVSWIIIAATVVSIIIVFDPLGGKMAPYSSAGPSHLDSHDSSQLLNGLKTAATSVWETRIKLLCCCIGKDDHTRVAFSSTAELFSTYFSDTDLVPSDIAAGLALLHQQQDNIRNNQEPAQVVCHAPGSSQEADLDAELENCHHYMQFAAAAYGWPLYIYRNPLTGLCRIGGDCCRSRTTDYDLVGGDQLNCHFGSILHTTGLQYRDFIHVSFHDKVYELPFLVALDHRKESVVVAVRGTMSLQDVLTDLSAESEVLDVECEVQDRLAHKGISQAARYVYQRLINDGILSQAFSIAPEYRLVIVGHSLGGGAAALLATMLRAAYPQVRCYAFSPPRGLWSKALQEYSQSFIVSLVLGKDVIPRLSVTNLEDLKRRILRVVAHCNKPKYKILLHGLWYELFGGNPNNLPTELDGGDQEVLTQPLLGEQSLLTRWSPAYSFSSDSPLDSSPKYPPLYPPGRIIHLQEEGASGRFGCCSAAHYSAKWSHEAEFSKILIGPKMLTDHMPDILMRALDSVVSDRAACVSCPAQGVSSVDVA
Tb MetRS inh: Trypanosoma brucei MetRS inhibition; inhibition, % at 11.9 µM; purified T. brucei MetRS, ATP depletion, Kinase-Glo luminescence; AID 624268; 360,000 tested, 0.4% active;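 active = inhibition above a per-plate cutoff of the control wells' mean inhibition plus 3 SD, cut at about 5.5% in these data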;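 note: 0% = DMSO wells median and 100% = median of wells with control inhibitor compound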
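Assay system: T. brucei methionyl-tRNA synthetase, purified | Medium: HEPES buffer with MgCl2, KCl, DTT, spermine, BSA, pyrophosphatase | Compound: 11.9 µM single point | Incubation: 15 min enzyme-compound preincubation, 2 h reaction, 10 min detection, 25 °C | Measured by: Kinase-Glo luciferase luminescence reporting remaining unconsumed ATP | Measure: % inhibition normalized to control-well medians | Replication: Singlicate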
PLC-beta3 inh: inhibitors of human phospholipase C beta3; Purified PLC-beta3, fluorogenic substrate, fluorescence; inhibition, % at 12.2 µM; 370,000 tested, 0.18% active; AID 720704; in the data active = inhibition above about 11%;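 note: 0% = median of compound wells on plate and 100% = full blocker control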
* = called active by the depositor.

For O=C(O)c1cc(-c2ccccc2)nn1CC1CC(c2cccc([N+](=O)[O-])c2)=NO1 (stereo not given) the results were HGIII-sPLA2 inh 7, PLC-gamma1 inh 9.9* and PLC-beta3 inh 6.
COc1cc2cc(-c3ccc(OC)c(OC)c3C)nc(N)c2cc1OC was read as HGIII-sPLA2 inh -2, PLC-gamma1 inh -69, Tb MetRS inh 1 and PLC-beta3 inh -106.
Screening CN(C1=C(N2CCCCC2)C(=O)c2ccccc2C1=O)c1ccccc1 returned HGIII-sPLA2 inh 12, PLC-gamma1 inh 5, DAGLB inh 38*, Tb MetRS inh 0 and PLC-beta3 inh 0.
For CCC[n+]1c2ccccc2cc2ccccc21 the results were HGIII-sPLA2 inh 29*, PLC-gamma1 inh -95, DAGLB inh 11, Tb MetRS inh -1 and PLC-beta3 inh -137.
For S=C(NCCCCN(Cc1ccc(Cl)cc1)c1ccc(Br)cn1)NCCCc1cnc[nH]1 the results were HGIII-sPLA2 inh -15, PLC-gamma1 inh 10*, Tb MetRS inh 0 and PLC-beta3 inh -1.
CCCC(=O)OCCNc1cc(Sc2nccn2C)c2nonc2c1[N+](=O)[O-] was read as HGIII-sPLA2 inh 19*, PLC-gamma1 inh 2, DAGLB inh -2, Tb MetRS inh 1 and PLC-beta3 inh -4.
CC(C)C(=O)NC(c1cccc([N+](=O)[O-])c1)c1ccc2cccnc2c1O (stereo not given) was read as HGIII-sPLA2 inh 23*, PLC-gamma1 inh 0, DAGLB inh 9, Tb MetRS inh 1 and PLC-beta3 inh -5.
O=C(Oc1ccc(/C=N/NC(=O)c2ccccc2O)cc1)c1ccccc1 was read as HGIII-sPLA2 inh -5, PLC-gamma1 inh -16, DAGLB inh -1, Tb MetRS inh 0 and PLC-beta3 inh -19.
Fc1cccc(CSc2nc3ncccc3[nH]2)c1 was read as HGIII-sPLA2 inh -6, PLC-gamma1 inh 1, DAGLB inh 0, Tb MetRS inh 0 and PLC-beta3 inh -3.
COC(=O)C1CN(Cc2cn(Cc3ccc(F)cc3)nn2)CCS(=O)(=O)N1Cc1ccccc1 (stereo not given) was read as HGIII-sPLA2 inh -4, PLC-gamma1 inh 0 and PLC-beta3 inh 3.
COC(=O)c1ccc(/C=N/NC(=O)c2ccc3nc[nH]c3c2)cc1 was read as HGIII-sPLA2 inh -1, PLC-gamma1 inh 5, DAGLB inh 0, Tb MetRS inh -1 and PLC-beta3 inh -2.
O=C(O)/C=C/c1ccc([N+](=O)[O-])o1 was read as HGIII-sPLA2 inh 7, PLC-gamma1 inh -9, DAGLB inh 2, Tb MetRS inh -1 and PLC-beta3 inh -11.
For O=S(=O)(c1ccccc1)N1CCN(CCc2ccccc2)CC1 the results were HGIII-sPLA2 inh -6, PLC-gamma1 inh -1, DAGLB inh -4, Tb MetRS inh -1 and PLC-beta3 inh -1.
CC(/C=N/n1c(-c2ccncc2)n[nH]c1=S)=C\c1ccco1 was read as HGIII-sPLA2 inh 23*, PLC-gamma1 inh -3, Tb MetRS inh 0 and PLC-beta3 inh -12.
O=S(=O)(Nc1ncccn1)c1ccc(NC(=S)Nc2ccc(Cl)cc2)cc1 was read as HGIII-sPLA2 inh -3, PLC-gamma1 inh 2, DAGLB inh 2, Tb MetRS inh 0 and PLC-beta3 inh -3.
Screening Cc1ccc2c(c1)N(C(=O)CSc1nncn1C)C(C)(C)c1ssc(=S)c1-2 returned HGIII-sPLA2 inh 24*, PLC-gamma1 inh 8, DAGLB inh 19, Tb MetRS inh -1 and PLC-beta3 inh 3.
Screening Nc1ccn([C@@H]2O[C@H](C(=O)N[C@H](Cc3ccccc3)C(=O)NCC(F)(F)F)[C@@H](O)[C@H]2O)c(=O)n1 returned HGIII-sPLA2 inh -3, PLC-gamma1 inh -2 and PLC-beta3 inh -2.
`O=S1(=O)c2c(cccc2N2CC[C@H](O)C2)O[C@H]2CCN1C2` gave HGIII-sPLA2 inh 8, PLC-gamma1 inh -3 and PLC-beta3 inh -2.
Screening Cc1cccc(-c2n[nH]c(=S)n2/N=C/C=C/c2ccco2)c1 returned HGIII-sPLA2 inh 31*, PLC-gamma1 inh -11, DAGLB inh 5, Tb MetRS inh -1 and PLC-beta3 inh -17.
`CCCOc1ccc(Cn2c(=O)oc3ccc(C)cc32)cc1OC` gave HGIII-sPLA2 inh 4, PLC-gamma1 inh 6, DAGLB inh -11, Tb MetRS inh -1 and PLC-beta3 inh 13*.
For COc1ccc(C(=S)N2CCCCCC2)cc1 the results were HGIII-sPLA2 inh 15, PLC-gamma1 inh 9.9*, DAGLB inh 1, Tb MetRS inh 0 and PLC-beta3 inh 2.
Cc1ccc(C)c(NS(=O)(=O)c2cc(C(=O)NCCSC3CCCCC3)ccc2C)c1 was read as HGIII-sPLA2 inh -41, PLC-gamma1 inh 14*, DAGLB inh -7, Tb MetRS inh 0 and PLC-beta3 inh 2.
For OC(CSc1c(Cl)cccc1Cl)CN1CCN(c2ccc(F)cc2)CC1 (stereo not given) the results were HGIII-sPLA2 inh 0, PLC-gamma1 inh 15*, DAGLB inh -5, Tb MetRS inh -1 and PLC-beta3 inh 8.
Cc1cccc(NC(=O)C2CCN(c3nnc(-n4cccc4)s3)CC2)c1C was read as HGIII-sPLA2 inh -1, PLC-gamma1 inh -7 and PLC-beta3 inh 5.
For Cc1ccc2c(c1)c1c(n2CC(O)CN2CCCCC2C)CCCC1 (stereo not given) the results were HGIII-sPLA2 inh -13, PLC-gamma1 inh 0, DAGLB inh 1, Tb MetRS inh -1 and PLC-beta3 inh -6.
Screening CC(=O)Oc1ccc([N+](=O)[O-])cc1N1C(=O)c2ccccc2C1=O returned HGIII-sPLA2 inh 8, PLC-gamma1 inh 12*, DAGLB inh -1, Tb MetRS inh -2 and PLC-beta3 inh 12*.
`CCCC(=O)NC(c1cccc([N+](=O)[O-])c1)c1ccc2cccnc2c1O` (stereo not given) gave HGIII-sPLA2 inh 22*, PLC-gamma1 inh -4, DAGLB inh 13, Tb MetRS inh 0 and PLC-beta3 inh 2.
`CC(NC(=O)COC(=O)C12CC3CC(CC(O)(C3)C1)C2)c1ccccc1` (stereo not given) gave HGIII-sPLA2 inh 2, PLC-gamma1 inh 13*, DAGLB inh 2, Tb MetRS inh 0 and PLC-beta3 inh 13*.
CC(=O)C1(C(=O)Nc2cc(C)cc(C)c2)CC(c2ccccn2)=NO1 (stereo not given) was read as HGIII-sPLA2 inh 12, PLC-gamma1 inh -4 and PLC-beta3 inh -4.
COc1ccc2[nH]c3c(c2c1)CCN[C@]31C(=O)N(Cc2cn(Cc3ccccc3)nn2)c2ccccc21 was read as HGIII-sPLA2 inh 1, PLC-gamma1 inh 8 and PLC-beta3 inh 1.
`Cc1ccc(NC(=O)Cc2ccc(F)cc2)c(S(=O)(=O)N2CCOCC2)c1` gave HGIII-sPLA2 inh -4, PLC-gamma1 inh -1 and PLC-beta3 inh -3.
For Cc1ccc(-c2ccc(CCC(=O)O)n2-c2ccc(O)cc2)cc1 the results were HGIII-sPLA2 inh -30, PLC-gamma1 inh -80, DAGLB inh 4, Tb MetRS inh 0 and PLC-beta3 inh -118.
